Source: ChEMBL document CHEMBL1781996, “Potential anti-inflammatory constituents of the stems of Gordonia chrysandra” (J Nat Prod, 2011)

Legend:
[1] = Antiinflammatory activity in rat Polymorphonuclear leukocyte assessed as inhibition of LPS-induced nitric oxide production at 5 uM; assay type: functional
How it was run: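 Rat polymorphonuclear leukocytes stimulated with LPS; compounds tested at 5 μM, with dexamethasone at the same concentration as positive control. NO in culture supernatant was read by Griess reaction: equal volume of reagent (0.1% naphthylethylenediamine, 1% sulfanilamide in 5% phosphoric acid), 20 min at room temperature, A540, against sodium nitrite standards. Percent inhibition, n = 3.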

[2] = Antiinflammatory activity in Macrophage assessed as LPS-induced nitric oxide production by Griess assay; assay type: functional, cell-based
How it was run: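 LPS-activated macrophages. Nitrite in culture supernatant was measured by the Griess reaction: supernatant mixed with an equal volume of Griess reagent (0.1% w/v N-(1-naphthyl)ethylenediamine dihydrochloride plus 1% w/v sulfanilamide in 5% v/v phosphoric acid, combined within 1 h of use), 20 min at room temperature, then A540. Sodium nitrite standards were used. Result reported as IC50.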

SMILES	inhibition at 5 µM [1] [%]	IC50 [2] [nM]
COc1cc(C(=O)OC[C@H]2O[C@@H](Oc3cc(O)c(OC)c(OC)c3)[C@H](O)[C@@H](O)[C@@H]2O)cc(OC)c1O	4.7	
COc1cc(C(=O)OC[C@H]2O[C@@H](Oc3cc(O)c(OC)c(OC)c3)[C@H](O)[C@@H](O)[C@@H]2O)ccc1O	6.5	
C[C@@H]1C[C@H]2[C@@H]3CCC4=CC(=O)C=C[C@]4(C)[C@@]3(F)[C@@H](O)C[C@]2(C)[C@@]1(O)C(=O)CO [DEXAMETHASONE]	74.7	
C/C=C(/C)C(=O)O[C@H]1CC(C)(C)C[C@H]2C3=CC[C@@H]4[C@@]5(C)CC[C@H](O[C@@H]6O[C@H](C(=O)O)[C@@H](O)[C@H](O[C@@H]7OC[C@H](O)[C@H](O)[C@H]7O[C@@H]7OC[C@@H](O)[C@H](O)[C@H]7O)[C@H]6O[C@@H]6O[C@H](CO)[C@H](O)[C@H](O)[C@H]6O)C(C)(C)[C@@H]5CC[C@@]4(C)[C@]3(C)C[C@@H](O)[C@@]12CO [GORDONOSIDE I]	96.6	140
C/C=C(/C)C(=O)O[C@H]1CC(C)(C)C[C@H]2C3=CC[C@@H]4[C@@]5(C)CC[C@H](O[C@@H]6O[C@H](C(=O)O)[C@@H](O)[C@H](O[C@@H]7OC[C@H](O)[C@H](O)[C@H]7O[C@@H]7OC[C@@H](O)[C@H](O)[C@H]7O)[C@H]6O[C@@H]6O[C@H](CO)[C@H](O)[C@H](O)[C@H]6O)C(C)(C)[C@@H]5CC[C@@]4(C)[C@]3(C)[C@@H](O)[C@@H](O)[C@@]12CO [GORDONOSIDE J]	9.1	
CC1(C)CC[C@]2(C(=O)O[C@@H]3O[C@H](CO)[C@@H](O)[C@H](O)[C@H]3O)[C@H](O)C[C@]3(C)C(=CC[C@@H]4[C@@]5(C)CC[C@H](O[C@@H]6O[C@H](C(=O)O)[C@@H](O)[C@H](O[C@@H]7OC[C@H](O)[C@H](O)[C@H]7O)[C@H]6O)C(C)(C)[C@@H]5CC[C@]43C)[C@@H]2C1 [GORDONOSIDE K]	6.4	
CC1(C)CC[C@]2(C(=O)O[C@@H]3O[C@H](CO)[C@@H](O)[C@H](O)[C@H]3O)[C@H](O)C[C@]3(C)C(=CC[C@@H]4[C@@]5(C)CC[C@H](O[C@@H]6O[C@H](C(=O)O)[C@@H](O)[C@H](O[C@@H]7OC[C@H](O)[C@H](O)[C@H]7O[C@@H]7OC[C@H](O)[C@H](O)[C@H]7O)[C@H]6O)C(C)(C)[C@@H]5CC[C@]43C)[C@@H]2C1 [GORDONOSIDE L]	14	
C[C@@H]1O[C@@H](O[C@H]2[C@H](O[C@@H]3[C@@H](O)[C@H](O[C@H]4CC[C@]5(C)[C@H]6CC=C7[C@@H]8CC(C)(C)CC[C@]8(C(=O)O[C@@H]8O[C@H](CO)[C@@H](O)[C@H](O)[C@H]8O)[C@H](O)C[C@@]7(C)[C@]6(C)CC[C@H]5C4(C)C)O[C@H](C(=O)O)[C@H]3O)OC[C@H](O)[C@@H]2O)[C@H](O)[C@H](O)[C@H]1O [GORDONOSIDE M]	2.9	
CC1(C)CC[C@]2(C(=O)O[C@@H]3O[C@H](CO)[C@@H](O)[C@H](O)[C@H]3O)[C@H](O)C[C@]3(C)C(=CC[C@@H]4[C@@]5(C)CC[C@H](O[C@@H]6O[C@H](C(=O)O)[C@@H](O)[C@H](O[C@@H]7OC[C@H](O)[C@H](O)[C@H]7O[C@@H]7OC[C@@H](O)[C@H](O)[C@H]7O)[C@H]6O[C@@H]6O[C@H](CO)[C@@H](O)[C@H](O)[C@H]6O)C(C)(C)[C@@H]5CC[C@]43C)[C@@H]2C1 [GORDONOSIDE N]	8.9	
CC1(C)CC[C@]2(C(=O)O[C@@H]3O[C@H](CO)[C@@H](O)[C@H](O)[C@H]3O)[C@H](O)C[C@]3(C)C(=CC[C@@H]4[C@@]5(C)CC[C@H](O[C@@H]6O[C@H](C(=O)O)[C@@H](O)[C@H](O[C@@H]7OC[C@H](O)[C@H](O)[C@H]7O[C@@H]7OC[C@@H](O)[C@H](O)[C@H]7O)[C@H]6O[C@@H]6O[C@H](CO)[C@H](O)[C@H](O)[C@H]6O)C(C)(C)[C@@H]5CC[C@]43C)[C@@H]2C1 [GORDONOSIDE O]	12.6	
C[C@@H]1O[C@@H](O[C@@H]2[C@@H](O)[C@H](O[C@H]3[C@H](O[C@H]4CC[C@]5(C)[C@H]6CC=C7[C@@H]8CC(C)(C)CC[C@]8(C(=O)O[C@@H]8O[C@H](CO)[C@@H](O)[C@H](O)[C@H]8O)[C@H](O)C[C@@]7(C)[C@]6(C)CC[C@H]5C4(C)C)O[C@H](C(=O)O)[C@@H](O)[C@@H]3O[C@@H]3OC[C@@H](O)[C@H](O)[C@H]3O)O[C@H](CO)[C@H]2O)[C@H](O)[C@H](O)[C@H]1O [GORDONOSIDE P]	5.9	
